The nature of assay [1]: reducers of endogenous Her2 protein level, primary screen, SKBR3 breast tumor cells, AlphaScreen, ATP viability (AID 461;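 active = Her2 level under about 52% in both replicate screens, with viability over 70% of control, limit read from the data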;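 as to Her2 level: lower value means less Her2 protein in the cells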;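 as to viability: percent of carrier control wells set as 100% viability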). Conditions: 18-24 h, measured here: SKBR3 viability, ATP luminescence, at 10 µM. In general terms: Bead proximity is the source of the signal in Alpha formats.
Assay [2] has as its target Receptor tyrosine-protein kinase erbB-2 (Homo sapiens) (UniProt P04626). The assay is described as above. Conditions: 18-24 h, at 10 µM, stronger effect = lower value.
Assay [3] in a line: SK-BR-3 cell growth inhibitors, pilot screen, 24 h, human (AID 572;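 active = viability at or below 10% of carrier control in both of two separate runs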;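 also: compound exposure lasted between 18 and 24 h rather than exactly 24 h; 100% = carrier-treated control wells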). Conditions: SK-BR-3 viability, CellTiter-Glo luminescence, at 10 µM, stronger effect = lower value. (In general: Cellular ATP, detected with luciferase, serves as a proxy for viable cell number.)
The nature of assay [4]: HUVEC growth inhibition – cell-based, human, primary screen (AID 575;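 active = viability at or below 30% in both replicate assays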;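 also: 100% = median of untreated cell wells with 0.1% DMSO on each plate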). As to conditions: HUVEC proliferation, CellTiter-Glo luminescence, 72 h; at 10 µM; stronger effect = lower value. An outline of the steps: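 Assay system: primary human umbilical vein endothelial cells / Buffer or medium: endothelial basal medium with 2% FBS plus growth supplements / Compound dosing: one dose, 10 µM final, 0.1% DMSO / Timing: 72 h treatment at 37 °C / Signal: CTG luminescence / Benchmarks: 32 DMSO-only cell-control wells (high), 32 MePR drug-control wells (low) per plate / Plate: collagen-coated 384-well format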

Assay [5] is described as follows: growth inhibitors of H69AR lung tumor, primary screen, human, duplicate replicates (AID 580).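 Also: 100% = mean luminescence of untreated wells and 0% = no signal.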 As to conditions: H69AR lung tumor cells viability, ATP luminescence, 72 h; at 10 µM; stronger effect = lower value.
A short description of assay [6]: reversal of MRP1-mediated doxorubicin resistance, pilot screen, H69AR cells, doxorubicin co-treatment (AID 601;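 active = viability loss from added drug above about 55%, and viability with drug at most 40%, in both replicates, limit read from the data, passing the limit was not always enough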). As to conditions: CellTiter-Glo, 72 h, at 10 µM; for differential viability (reversal): stronger effect = higher value.
A short description of assay [7]: 384-well plate pilot, post-Golgi transport modulator project, inhibition of yeast transport mutant growth (AID 636; in the data active = inhibition above about 31%). Conditions: absorbance 615 nm, about 18 h, stronger effect = higher value.
A short description of assay [8]: growth suppression of yeast trafficking mutant, preliminary HTS, modulators of trafficking downstream of Golgi apparatus project, 1536-format plate, OD 615 nm (AID 637; in the data active = inhibition above about 30%). Conditions: yeast transport mutant growth, absorbance 615 nm, 18 h; stronger effect = higher value.
[9] abbreviates: H69AR cells + 2 uM doxorubicin, measured here: viability with 2 uM doxorubicin, stronger effect = lower value.
The mark [10] stands for this setting: H69AR cells, compound alone cytotoxicity.

The source made the active and inactive calls.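 The calls were made as follows, unless noted: active = viability at or under a set limit in both replicates, limit being median viability minus 3 SD (cut at about 48% in these data, passing the limit was not always enough); inconclusive = at or under the limit in just one replicate; inactive = at or above the limit in both replicates.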 Square brackets hold non-standard residues; d marks the D form. Peptide text beside a SMILES is read from it. * marks the point of attachment. ξ: configuration not given here. Cbz = O=C(OCc1ccccc1)*; ξK = NCCCCC(N)C(=O)O

Receptor tyrosine-protein kinase erbB-2 (Homo sapiens), sequence (P04626 whole entry, looked up): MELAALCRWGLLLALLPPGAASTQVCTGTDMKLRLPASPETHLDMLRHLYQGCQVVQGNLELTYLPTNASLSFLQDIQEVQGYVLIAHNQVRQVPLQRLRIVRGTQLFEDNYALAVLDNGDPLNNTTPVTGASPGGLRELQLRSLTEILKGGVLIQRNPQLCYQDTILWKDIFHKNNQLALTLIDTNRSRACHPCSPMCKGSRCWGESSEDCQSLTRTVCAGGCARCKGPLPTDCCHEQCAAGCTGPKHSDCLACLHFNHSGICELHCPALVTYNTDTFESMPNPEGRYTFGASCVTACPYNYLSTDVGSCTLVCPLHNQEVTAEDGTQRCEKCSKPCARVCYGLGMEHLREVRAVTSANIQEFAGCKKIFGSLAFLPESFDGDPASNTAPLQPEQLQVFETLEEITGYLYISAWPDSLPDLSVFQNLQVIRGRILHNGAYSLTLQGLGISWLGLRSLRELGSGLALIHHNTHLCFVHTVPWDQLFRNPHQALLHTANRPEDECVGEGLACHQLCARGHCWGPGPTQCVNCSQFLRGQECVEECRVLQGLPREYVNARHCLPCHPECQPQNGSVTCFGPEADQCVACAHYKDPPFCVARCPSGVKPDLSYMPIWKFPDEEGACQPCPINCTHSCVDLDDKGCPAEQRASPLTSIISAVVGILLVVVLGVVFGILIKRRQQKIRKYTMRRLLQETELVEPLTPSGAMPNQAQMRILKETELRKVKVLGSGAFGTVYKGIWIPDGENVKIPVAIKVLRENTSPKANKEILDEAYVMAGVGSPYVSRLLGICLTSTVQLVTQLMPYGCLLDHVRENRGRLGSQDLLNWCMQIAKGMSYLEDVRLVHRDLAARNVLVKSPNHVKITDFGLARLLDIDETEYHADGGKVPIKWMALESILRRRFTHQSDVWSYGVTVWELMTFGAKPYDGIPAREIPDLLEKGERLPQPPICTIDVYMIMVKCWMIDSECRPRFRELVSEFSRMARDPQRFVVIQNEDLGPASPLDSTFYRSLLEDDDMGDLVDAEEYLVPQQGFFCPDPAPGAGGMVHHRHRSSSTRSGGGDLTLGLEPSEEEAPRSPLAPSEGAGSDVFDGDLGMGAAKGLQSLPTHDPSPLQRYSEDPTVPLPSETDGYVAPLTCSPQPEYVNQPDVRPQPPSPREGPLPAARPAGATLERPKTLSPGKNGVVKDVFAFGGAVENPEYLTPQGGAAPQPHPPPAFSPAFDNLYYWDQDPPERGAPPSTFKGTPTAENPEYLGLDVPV

The term viability denotes a read-out of living cells in per cent, often relative to untreated cells. As a reminder, the inhibition is the relative decrease from the control value, in per cent. For `COc1ccc(N(CC(=O)N2CCN(Cc3ccc4c(c3)OCO4)CC2)S(C)(=O)=O)cc1OC`, the viability in assay [1] is 106%; in assay [3], 106% (inactive); in assay [4], 108% (inactive); in assay [5], 96.2% (inactive); in assay [6] (setting [9]) it was 86.2%; in assay [6] (setting [10]) it was 96.2%. For the same compound, the Her2 level in assay [2] was 89.5% (inactive). Besides, the differential viability (reversal) in assay [6] (H69AR cells + 2 uM doxorubicin) was 9.96% (inactive). The inhibition was -8.67% (inactive) in assay [7] and -2.58% (inactive) in assay [8].

`NS(=O)(=O)c1ccc(NCc2c(F)cccc2Cl)cc1`: the viability was 100% in assay [1]; 100% (inactive) in assay [3]; 102% (inactive) in assay [4]; 82.9% (inactive) in assay [5]; 76.5% in assay [6] (setting [9]); 82.9% in assay [6] (setting [10]). Also, in assay [2], the Her2 level was 95.5% (inactive). Also, the differential viability (reversal) in assay [6] (H69AR cells + 2 uM doxorubicin) is 6.38% (inactive). For the same compound, the inhibition was -3.82% (inactive) in assay [7] and 7.54% (inactive) in assay [8].

Regarding `O=c1c2c3nc4ccccc4nc3n(CC3CCCO3)c2ncn1CCc1ccccc1` (stereo not given), the viability in assay [1] is 97%; in assay [3], 97% (inactive); in assay [4], 76.2% (inactive); in assay [5], 70.4% (inactive); in assay [6] (setting [9]) it was 31.8%; in assay [6] (setting [10]) it was 70.4%. Further, the Her2 level in assay [2] is 83.5% (inactive). The differential viability (reversal) in assay [6] (H69AR cells + 2 uM doxorubicin) is 38.6% (inactive). In addition, the inhibition in assay [7] was -6.93% (inactive); in assay [8], -2.62% (inactive).

As for `CCc1c(C(=O)N2CCOCC2)csc1C`, the viability in assay [1] is 120%; in assay [3], 120% (inactive); in assay [4], 101% (inactive); in assay [5], 106% (inactive); in assay [6] (setting [9]), 84.9%; in assay [6] (setting [10]), 106%. Further, the Her2 level in assay [2] is 154% (inactive). For the same compound, in assay [6] (H69AR cells + 2 uM doxorubicin), the differential viability (reversal) was 20.8% (inactive). Also, the inhibition in assay [7] is -3.95% (inactive); in assay [8] it was -8.33% (inactive).

Take `O=C(CCN1C(=O)C2C3C=CC(C3)C2C1=O)NCCc1ccccc1Cl` (stereo not given): the viability in assay [1] is 95%; in assay [3], 95% (inactive); in assay [4], 94.2% (inactive); in assay [5] it was 95.2% (inactive); in assay [6] (setting [9]), 84.7%; in assay [6] (setting [10]) it was 95.2%. Besides, the Her2 level in assay [2] was 68.5% (inactive). In addition, in assay [6] (H69AR cells + 2 uM doxorubicin), the differential viability (reversal) was 10.5% (inactive). For the same compound, the inhibition was -6.49% (inactive) in assay [7] and -5.08% (inactive) in assay [8].

As for `O=C(c1cnn2c(C(F)F)cc(C3CC3)nc12)N1CCOCC1`, the viability in assay [1] was 104%; in assay [3] it was 104% (inactive); in assay [4], 107% (inactive); in assay [5] it was 113% (inactive); in assay [6] (setting [9]), 93.5%; in assay [6] (setting [10]), 113%. The Her2 level in assay [2] was 102% (inactive). The differential viability (reversal) in assay [6] (H69AR cells + 2 uM doxorubicin) is 19.2% (inactive). For the same compound, the inhibition is -3.29% (inactive) in assay [7] and -10.2% (inactive) in assay [8].

Regarding `Cc1cc(NC(=O)CCC(=O)N(CC(=O)NC2CCCC2)Cc2ccc(F)cc2)no1`, the viability in assay [1] is 101%; in assay [3] it was 101% (inactive); in assay [4] it was 88.9% (inactive); in assay [5], 95.6% (inactive); in assay [6] (setting [9]), 82.7%; in assay [6] (setting [10]), 95.6%. The Her2 level in assay [2] was 94% (inactive). In addition, in assay [6] (H69AR cells + 2 uM doxorubicin), the differential viability (reversal) is 12.9% (inactive). Further, the inhibition in assay [7] is -5.87% (inactive); in assay [8], -5.08% (inactive).

For `C=CC(O)(C#CCN(CC)CC)c1ccccc1` (stereo not given), the viability in assay [1] was 96.5%; in assay [3], 96.5% (inactive); in assay [4], 102% (inactive); in assay [5], 99.9% (inactive); in assay [6] (setting [9]) it was 89.9%; in assay [6] (setting [10]), 99.9%. The Her2 level in assay [2] was 89% (inactive). Besides, the differential viability (reversal) in assay [6] (H69AR cells + 2 uM doxorubicin) is 10.1% (inactive). Also, the inhibition in assay [7] was -2.03% (inactive); in assay [8] it was -0.63% (inactive).

In the case of `CCCN(CCC)C(=O)CSc1nc2ccccc2c(=O)n1C1CCCC1`, the viability was 136% in assay [1]; 136% (inactive) in assay [3]; 87.2% (inactive) in assay [4]; 66.7% (inactive) in assay [5]; 56.3% in assay [6] (setting [9]); 66.7% in assay [6] (setting [10]). In addition, the Her2 level in assay [2] is 60.5% (inactive). Further, the differential viability (reversal) in assay [6] (H69AR cells + 2 uM doxorubicin) is 10.4% (inactive). Moreover, the figures for the inhibition in assay [7] and in assay [8] were -3.68% (inactive) and -2.54% (inactive), respectively.

As for `Cc1ccc(S(=O)(=O)NC(=O)c2cc(C)n(CCCn3ccnc3)c2C)cc1`, the viability in assay [1] was 101%; in assay [3], 101% (inactive); in assay [4], 94.2% (inactive); in assay [5] it was 90.7% (inactive); in assay [6] (setting [9]), 87.8%; in assay [6] (setting [10]), 90.7%. Moreover, the Her2 level in assay [2] was 84% (inactive). In addition, in assay [6] (H69AR cells + 2 uM doxorubicin), the differential viability (reversal) was 2.88% (inactive). Moreover, the values for the inhibition in assay [7] and in assay [8] were -7.2% (inactive) and 0.82% (inactive), respectively.

Consider `O=C1CC(c2ccco2)=Nc2ccccc2N1`, for which the viability in assay [1] was 95%; in assay [3], 95% (inactive); in assay [4], 94.9% (inactive); in assay [5] it was 109% (inactive); in assay [6] (setting [9]) it was 92.5%; in assay [6] (setting [10]) it was 109%. Besides, the Her2 level in assay [2] was 118% (inactive). The differential viability (reversal) in assay [6] (H69AR cells + 2 uM doxorubicin) is 16.7% (inactive). Besides, the inhibition in assay [7] is -0.13% (inactive); in assay [8], -3.06% (inactive).

`CC(=O)C1=C(O)C(=O)N(Cc2ccco2)C1c1ccc(F)cc1` (stereo not given): the viability is 102% in assay [1]; 102% (inactive) in assay [3]; 123% (inactive) in assay [4]; 109% (inactive) in assay [5]; 100% in assay [6] (setting [9]); 109% in assay [6] (setting [10]). Further, the Her2 level in assay [2] was 110% (inactive). Besides, in assay [6] (H69AR cells + 2 uM doxorubicin), the differential viability (reversal) was 8.52% (inactive). Also, the inhibition in assay [7] was 1.07% (inactive); in assay [8], -5% (inactive).

`COCCn1nnnc1C(c1cc2cc(OC)ccc2[nH]c1=O)N1CCC(Cc2ccccc2)CC1` (stereo not given): the viability is 124% in assay [1]; 124% (inactive) in assay [3]; 65.4% (inactive) in assay [4]; 9.35% (active) in assay [5]; 24.8% in assay [6] (setting [9]); 9.35% in assay [6] (setting [10]). In addition, the Her2 level in assay [2] is 80% (inactive). Besides, the differential viability (reversal) in assay [6] (H69AR cells + 2 uM doxorubicin) is -15.4% (inactive). The figures for the inhibition in assay [7] and in assay [8] were -7.87% (inactive) and -2.38% (inactive), respectively.

With `COC(=O)C(CCCCNC(=O)OCc1ccccc1)NC(=O)CN` (stereo not given) (H-Gly-[ξK](Cbz)-OMe), the viability in assay [1] was 109%; in assay [3], 109% (inactive); in assay [4], 96.6% (inactive); in assay [5], 100% (inactive); in assay [6] (setting [9]) it was 95.5%; in assay [6] (setting [10]), 100%. Also, the Her2 level in assay [2] was 92.5% (inactive). In assay [6] (H69AR cells + 2 uM doxorubicin), the differential viability (reversal) was 4.78% (inactive). In addition, the inhibition in assay [7] was -2.6% (inactive); in assay [8] it was -0.79% (inactive).

These data come from PubChem BioAssay.
